High-throughput results (PubChem)
TAAR1 antag: human TAAR1 antagonism. AID 624466. CHO RD-HGA16 TAAR1, Fluo-8 calcium fluorescence, antagonist. inhibition, % at 3 µM. 360,000 compounds, 1.5% hits;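 active = inhibition above a per-plate cutoff, the mean inhibition of test compounds on that plate plus 3 SD, cut at about 49% in these data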;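 also: 0% = DMSO plus EC80 beta-PEA response and 100% = DMSO alone without agonist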
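Material: CHO RD-HGA16 cells bearing hTAAR1; compound dosing: one-point dosing, 3 µM nominal final; schedule: dye loading 75 min at 37 °C, then 30 min room temperature; measured by: calcium fluorescence with Fluo-8; control set: vehicle and agonist controls; replication: n of 1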
TAAR1 ag: agonists of human TAAR1; Q96RJ0; activation, % at 3 µM; 360,000 compounds, 0.99% hits; AID 624467; CHO RD-HGA16 TAAR1, Fluo-8 calcium fluorescence; vehicle wells 0%, saturating PEA agonist 100%;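 active = activation above the mean activation of all test compounds in the run plus 3 SD, cut at about 38% in these data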
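test system = CHO RD-HGA16 cells carrying human TAAR1 plus Gα16 | schedule = 17-24 h seeding, 75 min 37 °C dye, 30 min RT | compound dosing = 3 µM single concentration | control set = DMSO and PEA EC100 | replicates = n 1 | signal = Fluo-8 fluorescence, 5 s baseline then 140 s kinetic read | measure = percent activation vs PEA EC100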
CRFR2-BP antag: blocks CRF-induced signaling of the CRF-BP/CRF-R2 complex; HEK293 CRF-R2/CRF-BP, CRF-induced calcium fluorescence; inhibition, % at 11.8 µM; 350,000 compounds, 0.59% hits; AID 588475;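 active = inhibition of the ligand-induced calcium signal above about 50% at the single tested concentration, limit read from the data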
CRFR2-BP ag: agonists of human CRF-binding protein/CRF-R2 receptor complex. activation, % at 13.2 µM. HEK293 CRF-R2/CRF-BP, calcium dye fluorescence (FLIPR); percent of saturating CRF peptide response. 350,000 compounds, 0.46% hits. AID 588473;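 active = activation of at least 50%, plus an integration ratio under a set limit after plate pattern correction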;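 also: plate controls were neutral control wells without compound for no effect and CRF at EC100 for full effect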
TMEM16A inh: mouse TMEM16A channel inhibition, primary screen; Q8BHY3; HEK293 TMEM16A/YFP iodide influx fluorescence, ionomycin; normalized B-score (activity score, 25-100; higher = stronger inhibition) at 10 µM; 310,000 compounds, 1.2% hits; AID 588511;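 active = ratio plate-corrected score three or more library SD toward inhibition, starting fluorescence score within five deviations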;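 also: score derived from kinetic fluorescence span divided by baseline fluorescence per well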
TMEM16A act: mouse TMEM16A channel activation, primary screen; B-score at 10 µM; AID 623877; Q8BHY3; HEK293 TMEM16A/YFP-H148Q/I152L, iodide quench fluorescence; hits give low values; 340,000 compounds, 0.3% hits;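 active = fluorescence-ratio B-score plate-corrected deviation score at least 3 library SD below zero, with starting fluorescence score within 5 deviations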;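 also: channel opened by trigger with iodide after compound preincubation; score built on the fluorescence ratio of max minus min over baseline; more negative score means more quench and so TMEM16A activation or potentiation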
TAAR1 ag conf: confirmation of human TAAR1 agonists | CHO RD-HGA16 TAAR1, Fluo-8 calcium fluorescence; scaled: DMSO 0%, maximal phenethylamine 100% | shares compounds with TAAR1 ag | activation, % at 3 µM | 2,400 compounds, 82% hits;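 active = activation above a cutoff set at the run's mean compound activation plus 3 SD, cut at about 39% in these data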
Ga16 nonsel ag: counter-screen for TAAR1 agonists: nonselective agonists in parental cells; shares compounds with TAAR1 ag; CHO-Ga16 parental, Fluo-8 calcium fluorescence; normalized to maximal ATP response, DMSO zero; activation, % at 3 µM; 2,400 compounds, 50% hits; AID 651787;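 active = activation above the run cutoff, the mean activation over all tested wells plus 3 SD, cut at about 12% in these data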;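 also: 0% = DMSO wells and 100% = maximal ATP response on the peak over basal ratio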
TAAR1 desens: counter-screen for human TAAR1 agonists: agonists that desensitize TAAR1. shares compounds with TAAR1 ag. AID 651951. inhibition, % at 3 µM. 2,400 compounds, 46% hits. CHO RD-HGA16 hTAAR1, Fluo-8 calcium, beta-PEA response inhibition;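 active = inhibition above the run cutoff, the mean inhibition of all test compounds plus 3 SD, cut at about 49% in these data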;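 also: beta-PEA stimulus applied at its EC80; loss of beta-PEA calcium signal after compound pretreatment read as receptor desensitization; 0% = DMSO with beta-PEA at EC80 and 100% = DMSO alone without agonist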
Ga16 nonsel ant: nonselective Ga16 antagonism, counter-screen; 2,400 compounds, 39% hits; shares compounds with TAAR1 ag; AID 651952; CHO-Ga16 ATP-induced calcium, Fluo-8 fluorescence; inhibition, % at 3 µM;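 active = inhibition above the plate's mean compound inhibition plus 3 SD, computed per plate, cut at about 22% in these data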;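 also: 0% = EC80 ATP with DMSO and 100% = DMSO wells without ATP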
* = called active by the depositor; i = inactive; / = not tested or not shown. Compounds with a hit are over-represented: about 3.9% of the library has one in this group of screens.

SMILES | TAAR1 antag | TAAR1 ag | CRFR2-BP antag | CRFR2-BP ag | TMEM16A inh | TMEM16A act | TAAR1 ag conf | Ga16 nonsel ag | TAAR1 desens | Ga16 nonsel ant
Cc1cc(C(=O)CN2C(=O)NC(C)(c3ccc(F)c(F)c3)C2=O)c(C)n1C1CC1 (stereo unspecified) | 48 | 68* | -25 | 17 | / | / | 84* | 30* | 39 | 16
O=C(Nc1cc(F)c(Br)cc1F)c1ccc(Cl)cc1 | 70* | 91* | -5 | 44 | i | i | 1 | 8 | 0 | 11
Cc1ccc(NC2CCCN(C(=O)c3ccoc3C)C2)cc1C (stereo unspecified) | -28 | 0 | 2 | -2 | i | i | / | / | / | /
CC(C)(O)C#Cc1cccc(-c2nc(C(=O)NCCCN3CCOCC3)cc3c2[C@H](CCO)N(S(=O)C(C)(C)C)C3)c1 (stereo partly specified) | -6 | 1 | / | / | / | / | / | / | / | /
Cc1ccc(Nc2nc(N)c3ccccc3n2)cc1Cl | 38 | 50* | -12 | 2 | i | i | 83* | 24* | 75* | 8
Cc1ccc(C(=O)NNC(=S)NC(=O)c2ccco2)cc1 | 34 | 111* | 35 | 97* | i | i | 101* | 82* | 47 | 47*
O=C(O)c1ccccc1C(=O)NC1Cc2ccccc2C1 | 77* | 85* | 6 | -2 | i | i | 98* | 16* | 91* | 6
COc1ccc(-c2coc3c(C(=O)Nc4cccc(NS(C)(=O)=O)c4)cccc23)c(C)c1 | 32 | 0 | / | / | / | / | / | / | / | /
CN(C)CCCN(C(=O)c1ccc(S(=O)(=O)N(C)C2CCCCC2)cc1)c1nc2ccc(F)cc2s1 | 20 | 47* | -12 | 6 | i | i | 49* | 22* | 49* | 32*
Nc1ccccc1SSc1ccccc1N | 16 | 46* | -5 | -2 | i | i | 34 | 11 | 3 | 7
Cc1ccccc1CCN(C(=O)c1csnn1)C(C(=O)NC1CCCC1)c1ccco1 (stereo unspecified) | 2 | 46* | -2 | 1 | i | i | 70* | 2 | 31 | 14
Nc1ccc(N=Nc2ccccc2)c(N)n1 | -14 | 8 | -25 | -2 | i | i | / | / | / | /
Cc1ccc(-c2noc(Cn3nc(C(=O)O)c4ccccc4c3=O)n2)cc1 | -5 | 0 | -6 | 1 | i | i | / | / | / | /
O=C(Nc1ccc(Cl)cc1)C1C2CCCCC21 (stereo unspecified) | 59* | 57* | -11 | -1 | i | i | 18 | 3 | 7 | 9
O=C(Nc1ccccc1F)c1ccc(OCc2ccccc2)cc1 | / | / | 27 | -1 | i | i | / | 1 | / | 13
CCOCCCNC(=O)C(NC(=O)c1ccccc1O)c1ccc(Cl)cc1 (stereo unspecified) | / | / | -28 | 6 | i | i | / | / | / | /
COc1ccc(S(=O)(=O)Cc2ccc(C(=O)N3CCc4ccccc4C3)o2)cc1 | 61* | 61* | -7 | 2 | i | i | 92* | 23* | 76* | 12
O=C1NC2(CCCCC2)C(=O)N1Cc1cccc(C(F)(F)F)c1 | -19 | 71* | -7 | 0 | i | i | 3 | 0 | -7 | 9
O=C(Nc1cc(C(F)(F)F)ccc1-n1cncn1)c1ccc(-c2ccccc2)cc1 | -26 | 2 | -23 | -1 | i | i | / | / | / | /
Cc1ccc(Cn2nnc3c(=O)[nH]c(C4CCCN(C(=O)Nc5ccc(F)cc5F)C4)nc32)cc1 (stereo unspecified) | -8 | 2 | -18 | -2 | i | i | / | / | / | /
CCN(CC)C(=O)c1cccc(-c2csc(C(C)(O)c3ccccc3)n2)c1 (stereo unspecified) | 30 | 9 | / | / | / | / | / | / | / | /
Oc1ccc(Nc2nc(N3CCCC3)c3ccccc3n2)cc1 | 85* | 84* | -2 | -3 | i | i | 91* | -1 | 95* | 1
Cc1cc(Cl)ccc1C(O)c1ncc(-c2cccc3ccccc23)[nH]1 (stereo unspecified) | -20 | 2 | / | / | / | / | / | / | / | /
CCCCN(C)C(=O)c1ccc(Nc2nc(C(N)Cc3ccccc3)cs2)nc1 (stereo unspecified) | 24 | 49* | / | / | / | / | 73* | 16* | 54* | 32*
CCCC[C@@H]1CNCCN1CCc1cccc2ccccc12 | 75* | 66* | -3 | 0 | i | i | 70* | 6 | 87* | 17
SMILES | TAAR1 antag | TAAR1 ag | CRFR2-BP antag | CRFR2-BP ag | TMEM16A inh | TMEM16A act | TAAR1 ag conf | Ga16 nonsel ag | TAAR1 desens | Ga16 nonsel ant
CC(=O)Nc1ccc2c(=O)n(-c3ccccc3)sc2c1 | 69* | 83* | -4 | 7 | / | / | 131* | 51* | 102* | 52*
C(=NOCCc1ccccc1)c1cccnc1 | / | / | 17 | 0 | / | i | / | 0 | / | 6
COc1ccc(Cl)cc1C(=O)NNC(=O)C1CCCO1 (stereo unspecified) | -6 | 0 | -3 | 1 | / | i | / | / | / | /
Cc1cc(Nc2ccc(Cl)cc2)nc(NCc2ccccc2)n1 | -8 | 55* | -89 | 2 | i | i | 81* | 35* | 53* | 29*
CC(=O)Nc1ccc(NC(=O)CSc2nnc(C)n2-c2ccccc2)cc1 | -7 | 5 | 1 | 0 | i | i | / | / | / | /
O=C(NCCc1ccccc1)c1cnc2n(c1=O)CCS2 | / | / | 0 | 0 | i | i | / | 5 | / | 2
Cc1cccnc1NC(=O)CCNC(=O)c1ccc(Cl)cc1 | -9 | -1 | 5 | -1 | i | i | / | / | / | /
CC(=O)Nc1cccc2c1C(=O)N(c1ccccc1C)C2=O | 6 | 2 | -34 | 0 | i | i | / | / | / | /
Oc1ccc(N=Nc2ccccc2-c2nn[nH]n2)c(O)c1 | -13 | 5 | 27 | 0 | i | i | / | / | / | /
